Measured values from ChEMBL document CHEMBL4118021, “Studies of TAK1-centered polypharmacology with novel covalent TAK1 inhibitors” (Bioorg Med Chem, 2017).
Activity calls are given as the source filed them. No cut-off for these calls is given here.

Experiments:
[1] = target: Dual specificity mitogen-activated protein kinase kinase 1 (Homo sapiens) (UniProt Q02750); assay: Inhibition of full length human MEK1 (1 to 393 residues) expressed in mammalian expression system assessed as enzyme activity at 10 uM by KINOMEScan assay relative to control; parameters: scale not given: the % may be the effect or the level left
Dual specificity mitogen-activated protein kinase kinase 1 (Homo sapiens), sequence (Q02750 whole entry, the tested form may be a part): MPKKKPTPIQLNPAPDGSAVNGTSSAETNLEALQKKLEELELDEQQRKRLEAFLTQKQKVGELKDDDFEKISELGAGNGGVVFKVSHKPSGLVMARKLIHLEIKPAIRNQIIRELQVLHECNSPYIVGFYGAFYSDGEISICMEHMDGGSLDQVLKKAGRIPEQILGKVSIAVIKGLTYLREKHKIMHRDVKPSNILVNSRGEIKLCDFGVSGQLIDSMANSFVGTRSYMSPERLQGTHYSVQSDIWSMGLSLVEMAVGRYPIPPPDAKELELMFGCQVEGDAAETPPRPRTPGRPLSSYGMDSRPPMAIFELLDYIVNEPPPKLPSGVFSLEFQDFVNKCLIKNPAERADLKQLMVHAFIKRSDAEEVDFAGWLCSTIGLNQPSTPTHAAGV
Summary of the method: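 In vitro ATP-site competition binding assay (KinomeScan) across a panel of 456 kinases. Compound was tested at 1 and 10 μM. The read-out is the binding inhibition score relative to control.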

[2] = target: Eukaryotic translation initiation factor 2-alpha kinase 3 (Homo sapiens) (UniProt Q9NZJ5); assay: Inhibition of PEK in human SKCO1 cells at 1 uM after 4 hrs using biotin labeled DLKPSNIFFTMDDVVK probe by mass-spectrometric analysis relative to control; type: cell-based
[3] = target: T1, Mitogen-activated protein kinase kinase kinase 7 (Homo sapiens) (UniProt O43318); assay: Inhibition of TAK1 in RA patient-derived synovial fibroblasts assessed as inhibition of TNFalpha-induced cytokine secretion at 3 uM preincubated for 3 hrs followed by TNFalpha stimulation measured after 18 hrs by sandwich immunoassay
T1 sequence (whole entry): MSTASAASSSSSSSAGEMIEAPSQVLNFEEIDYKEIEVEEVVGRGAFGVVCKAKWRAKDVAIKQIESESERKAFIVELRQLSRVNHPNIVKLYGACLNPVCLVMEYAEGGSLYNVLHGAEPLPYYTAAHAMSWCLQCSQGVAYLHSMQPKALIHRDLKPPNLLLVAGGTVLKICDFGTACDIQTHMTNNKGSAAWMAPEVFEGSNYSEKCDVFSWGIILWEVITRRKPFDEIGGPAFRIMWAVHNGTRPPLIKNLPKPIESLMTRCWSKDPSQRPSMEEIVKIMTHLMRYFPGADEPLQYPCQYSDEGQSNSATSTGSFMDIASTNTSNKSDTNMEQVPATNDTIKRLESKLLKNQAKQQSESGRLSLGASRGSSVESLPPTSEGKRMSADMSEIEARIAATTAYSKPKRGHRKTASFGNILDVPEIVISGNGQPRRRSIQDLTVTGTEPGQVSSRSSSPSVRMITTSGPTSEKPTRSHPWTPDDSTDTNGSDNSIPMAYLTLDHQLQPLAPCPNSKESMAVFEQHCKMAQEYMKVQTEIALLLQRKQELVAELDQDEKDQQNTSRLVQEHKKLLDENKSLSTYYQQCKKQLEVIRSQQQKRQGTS
Summary of the method: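 Primary RA synovial fibroblasts (donor RA2159) seeded 1000 cells/well and grown ~24 h at 37 °C, 5% CO2. Starved overnight in basal medium, then ~4 h in basal medium with 0.1% BSA. Two adjacent wells pooled per replicate, in biological duplicate. Supernatants diluted 1:3 and run on Luminex 27-plex/21-plex sandwich immunoassays for 48 analytes, with spiked-ligand and mock-supernatant background controls.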

[4] = target: Mitogen-activated protein kinase 3 (Homo sapiens) (UniProt P27361); assay: Binding affinity to MAPK3 in human NCI-H358 cells at 1 uM by mass spectrometry based pull down assay; type: cell-based
Mitogen-activated protein kinase 3 (Homo sapiens), sequence (P27361 whole entry): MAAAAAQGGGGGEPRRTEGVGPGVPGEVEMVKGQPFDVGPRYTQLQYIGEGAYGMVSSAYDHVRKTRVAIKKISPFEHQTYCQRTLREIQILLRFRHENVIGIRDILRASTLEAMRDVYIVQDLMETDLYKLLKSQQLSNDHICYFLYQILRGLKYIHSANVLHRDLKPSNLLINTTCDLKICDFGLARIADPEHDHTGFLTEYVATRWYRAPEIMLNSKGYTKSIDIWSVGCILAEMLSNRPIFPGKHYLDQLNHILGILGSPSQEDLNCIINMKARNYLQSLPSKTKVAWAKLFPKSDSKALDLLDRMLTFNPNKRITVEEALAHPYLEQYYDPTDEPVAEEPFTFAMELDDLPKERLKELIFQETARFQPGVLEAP

[5] = target: Acylamino-acid-releasing enzyme (Homo sapiens) (UniProt P13798); assay: Binding affinity to APEH in human NCI-H23 cells at 1 uM by mass spectrometry based pull down assay; type: cell-based
[6] = target: Dynamin-binding protein (Homo sapiens) (UniProt Q6XZF7); assay: Binding affinity to DNMBP in human NCI-H23 cells at 1 uM by mass spectrometry based pull down assay; type: cell-based
[7] = target: Tropomyosin alpha-4 chain (Homo sapiens) (UniProt P67936); assay: Binding affinity to TPM4 in human NCI-H358 cells at 1 uM by mass spectrometry based pull down assay; type: cell-based
Tropomyosin alpha-4 chain (Homo sapiens), sequence (P67936 whole entry): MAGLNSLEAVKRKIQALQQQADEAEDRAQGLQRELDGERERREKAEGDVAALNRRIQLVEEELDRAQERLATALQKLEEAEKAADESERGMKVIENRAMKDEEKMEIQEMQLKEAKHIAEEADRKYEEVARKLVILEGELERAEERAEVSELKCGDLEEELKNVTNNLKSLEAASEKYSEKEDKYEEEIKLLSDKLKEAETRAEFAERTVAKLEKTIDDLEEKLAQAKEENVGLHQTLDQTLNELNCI

[8] = target: Medium-chain specific acyl-CoA dehydrogenase, mitochondrial (Homo sapiens) (UniProt P11310); assay: Binding affinity to ACADM in human NCI-H358 cells at 1 uM by mass spectrometry based pull down assay; type: cell-based
Summary of the method: (§1)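 NCI-H23 or NCI-H358 cells were grown and lysed. Lysates were incubated overnight at 4 °C with 1 μM biotinylated covalent probe or DMSO, then pulled down on streptavidin beads. Proteins were run on polyacrylamide gels and stained with Coomassie. Bands were excised, digested and identified by mass spectrometry.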

[9] = target: Importin subunit beta-1 (Homo sapiens) (UniProt Q14974); assay: Binding affinity to KPNB1 in human NCI-H358 cells at 1 uM by mass spectrometry based pull down assay; type: cell-based
Importin subunit beta-1 (Homo sapiens), sequence (Q14974 whole entry): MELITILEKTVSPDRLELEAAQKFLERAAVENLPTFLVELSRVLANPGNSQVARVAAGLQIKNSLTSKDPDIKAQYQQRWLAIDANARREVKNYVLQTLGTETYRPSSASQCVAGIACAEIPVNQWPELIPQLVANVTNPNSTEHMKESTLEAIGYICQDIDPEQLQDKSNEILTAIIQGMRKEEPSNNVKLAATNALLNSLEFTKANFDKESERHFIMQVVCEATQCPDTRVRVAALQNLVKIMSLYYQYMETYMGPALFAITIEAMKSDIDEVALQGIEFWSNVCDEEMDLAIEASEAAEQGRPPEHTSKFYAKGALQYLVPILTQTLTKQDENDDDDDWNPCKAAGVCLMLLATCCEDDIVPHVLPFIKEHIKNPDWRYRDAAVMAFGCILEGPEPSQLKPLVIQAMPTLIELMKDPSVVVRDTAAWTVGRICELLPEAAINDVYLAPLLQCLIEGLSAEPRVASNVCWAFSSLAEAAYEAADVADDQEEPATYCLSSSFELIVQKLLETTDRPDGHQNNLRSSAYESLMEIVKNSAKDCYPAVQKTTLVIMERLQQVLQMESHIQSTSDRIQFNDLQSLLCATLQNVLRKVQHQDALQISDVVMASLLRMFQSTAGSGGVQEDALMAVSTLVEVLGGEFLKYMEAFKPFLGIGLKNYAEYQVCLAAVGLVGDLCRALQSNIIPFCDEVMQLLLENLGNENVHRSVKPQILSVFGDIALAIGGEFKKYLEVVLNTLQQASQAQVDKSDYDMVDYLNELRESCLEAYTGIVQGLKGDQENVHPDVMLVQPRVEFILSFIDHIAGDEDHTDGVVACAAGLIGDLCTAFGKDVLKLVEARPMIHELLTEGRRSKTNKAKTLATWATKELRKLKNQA

[10] = target: Apoptosis regulator BAX (Homo sapiens) (UniProt Q07812); assay: Binding affinity to BAX in human NCI-H23 cells at 1 uM by mass spectrometry based pull down assay; type: cell-based
[11] = target: Mitogen-activated protein kinase kinase kinase 20 (Homo sapiens) (UniProt Q9NYL2); assay: Binding affinity to ZAK in human NCI-H23 cells at 1 uM by mass spectrometry based pull down assay; type: cell-based
[12] = target: Bifunctional phosphoribosylaminoimidazole carboxylase/phosphoribosylaminoimidazole succinocarboxamide synthetase (Homo sapiens) (UniProt P22234); assay: Binding affinity to PAICS in human NCI-H358 cells at 1 uM by mass spectrometry based pull down assay; type: cell-based
Bifunctional phosphoribosylaminoimidazole carboxylase/phosphoribosylaminoimidazole succinocarboxamide synthetase (Homo sapiens), sequence (P22234 whole entry): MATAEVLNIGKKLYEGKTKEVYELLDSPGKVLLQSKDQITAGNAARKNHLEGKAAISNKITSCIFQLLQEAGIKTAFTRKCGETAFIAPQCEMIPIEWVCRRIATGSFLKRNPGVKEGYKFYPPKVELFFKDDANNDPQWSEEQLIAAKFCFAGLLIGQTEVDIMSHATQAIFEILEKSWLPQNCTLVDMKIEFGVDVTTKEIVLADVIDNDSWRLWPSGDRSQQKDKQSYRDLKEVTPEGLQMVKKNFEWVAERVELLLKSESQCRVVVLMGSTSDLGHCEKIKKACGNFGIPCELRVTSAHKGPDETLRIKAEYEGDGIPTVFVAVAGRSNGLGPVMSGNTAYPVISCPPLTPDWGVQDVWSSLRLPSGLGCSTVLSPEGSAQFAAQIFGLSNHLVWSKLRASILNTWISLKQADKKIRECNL

[13] = target: Sequestosome-1 (Homo sapiens) (UniProt Q13501); assay: Binding affinity to SQSTM1 in human NCI-H358 cells at 1 uM by mass spectrometry based pull down assay; type: cell-based
Sequestosome-1 (Homo sapiens), sequence (Q13501 whole entry): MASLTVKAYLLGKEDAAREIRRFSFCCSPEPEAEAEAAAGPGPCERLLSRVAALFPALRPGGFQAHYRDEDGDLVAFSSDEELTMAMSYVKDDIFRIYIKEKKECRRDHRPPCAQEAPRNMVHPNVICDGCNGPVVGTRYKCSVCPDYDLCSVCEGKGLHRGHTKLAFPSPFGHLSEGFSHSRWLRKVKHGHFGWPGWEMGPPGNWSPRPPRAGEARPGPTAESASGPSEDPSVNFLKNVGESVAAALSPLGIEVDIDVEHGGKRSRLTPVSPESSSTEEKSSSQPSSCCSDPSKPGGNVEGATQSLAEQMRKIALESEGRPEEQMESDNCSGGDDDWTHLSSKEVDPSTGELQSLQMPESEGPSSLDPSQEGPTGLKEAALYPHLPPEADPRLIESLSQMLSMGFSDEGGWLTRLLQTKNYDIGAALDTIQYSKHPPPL

[14] = target: Sarcoplasmic/endoplasmic reticulum calcium ATPase 2 (Homo sapiens) (UniProt P16615); assay: Binding affinity to ATP2A2 in human NCI-H23 cells at 1 uM by mass spectrometry based pull down assay; type: cell-based
[15] = target: Cyclin-G-associated kinase (Homo sapiens) (UniProt O14976); assay: Binding affinity to GAK in human NCI-H358 cells at 1 uM by mass spectrometry based pull down assay; type: cell-based
Cyclin-G-associated kinase (Homo sapiens), sequence (O14976 whole entry): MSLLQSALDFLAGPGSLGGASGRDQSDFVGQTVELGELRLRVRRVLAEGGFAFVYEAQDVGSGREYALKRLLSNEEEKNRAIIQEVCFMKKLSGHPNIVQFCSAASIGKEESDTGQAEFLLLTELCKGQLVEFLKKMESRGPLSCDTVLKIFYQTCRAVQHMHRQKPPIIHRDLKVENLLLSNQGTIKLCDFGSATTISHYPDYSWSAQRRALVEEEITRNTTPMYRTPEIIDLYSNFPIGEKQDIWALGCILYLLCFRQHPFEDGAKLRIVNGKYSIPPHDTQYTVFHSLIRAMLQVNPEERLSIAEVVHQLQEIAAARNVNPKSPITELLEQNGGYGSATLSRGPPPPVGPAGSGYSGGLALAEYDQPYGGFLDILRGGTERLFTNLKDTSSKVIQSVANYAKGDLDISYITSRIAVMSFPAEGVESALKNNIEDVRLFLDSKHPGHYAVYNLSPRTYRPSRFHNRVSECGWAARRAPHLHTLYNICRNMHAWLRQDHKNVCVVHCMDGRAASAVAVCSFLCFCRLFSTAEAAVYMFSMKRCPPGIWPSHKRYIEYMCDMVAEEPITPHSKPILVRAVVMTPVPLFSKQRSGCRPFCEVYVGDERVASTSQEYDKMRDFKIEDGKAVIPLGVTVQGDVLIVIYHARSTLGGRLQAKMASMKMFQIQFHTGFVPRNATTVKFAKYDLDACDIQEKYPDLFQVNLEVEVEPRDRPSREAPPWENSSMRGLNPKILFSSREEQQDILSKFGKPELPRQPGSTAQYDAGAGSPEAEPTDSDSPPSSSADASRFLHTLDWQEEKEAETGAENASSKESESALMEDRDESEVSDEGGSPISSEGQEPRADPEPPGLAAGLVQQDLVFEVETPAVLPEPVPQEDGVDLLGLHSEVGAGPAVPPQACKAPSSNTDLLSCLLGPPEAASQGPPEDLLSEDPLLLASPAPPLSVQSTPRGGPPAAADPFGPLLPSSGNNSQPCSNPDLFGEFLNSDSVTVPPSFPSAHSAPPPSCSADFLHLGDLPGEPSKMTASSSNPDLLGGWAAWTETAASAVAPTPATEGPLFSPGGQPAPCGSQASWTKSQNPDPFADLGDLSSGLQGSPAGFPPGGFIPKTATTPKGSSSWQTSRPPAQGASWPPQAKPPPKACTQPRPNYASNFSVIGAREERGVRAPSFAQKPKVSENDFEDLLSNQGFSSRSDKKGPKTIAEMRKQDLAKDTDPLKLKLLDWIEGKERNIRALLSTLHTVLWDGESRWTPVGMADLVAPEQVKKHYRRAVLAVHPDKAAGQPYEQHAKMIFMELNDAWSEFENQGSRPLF

[16] = target: Bifunctional 3'-phosphoadenosine 5'-phosphosulfate synthase 2 (Homo sapiens) (UniProt O95340); assay: Binding affinity to PAPSS2 in human NCI-H23 cells at 1 uM by mass spectrometry based pull down assay; type: cell-based
[17] = target: Actin-related protein 3 (Homo sapiens) (UniProt P61158); assay: Binding affinity to ACTR3 in human NCI-H23 cells at 1 uM by mass spectrometry based pull down assay; type: cell-based; summary of the method: as §1
[18] = target: Vasodilator-stimulated phosphoprotein (Homo sapiens) (UniProt P50552); assay: Binding affinity to VASP in human NCI-H23 cells at 1 uM by mass spectrometry based pull down assay; type: cell-based
Vasodilator-stimulated phosphoprotein (Homo sapiens), sequence (P50552 whole entry): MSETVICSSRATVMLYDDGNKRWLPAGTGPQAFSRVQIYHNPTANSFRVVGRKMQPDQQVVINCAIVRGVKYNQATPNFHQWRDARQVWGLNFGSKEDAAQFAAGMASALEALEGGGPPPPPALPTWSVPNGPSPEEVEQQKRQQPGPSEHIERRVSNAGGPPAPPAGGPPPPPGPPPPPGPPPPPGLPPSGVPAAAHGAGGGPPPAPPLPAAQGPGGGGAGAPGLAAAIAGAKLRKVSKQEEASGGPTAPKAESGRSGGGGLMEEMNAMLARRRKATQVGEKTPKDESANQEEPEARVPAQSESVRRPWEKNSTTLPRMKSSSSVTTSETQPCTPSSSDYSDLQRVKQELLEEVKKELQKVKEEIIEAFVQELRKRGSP

[19] = target: Interleukin enhancer-binding factor 2 (Homo sapiens) (UniProt Q12905); assay: Binding affinity to ILF2 in human NCI-H23 cells at 1 uM by mass spectrometry based pull down assay; type: cell-based
[20] = target: 5'-nucleotidase domain-containing protein 1 (Homo sapiens) (UniProt Q5TFE4); assay: Binding affinity to NT5DC1 in human NCI-H358 cells at 1 uM by mass spectrometry based pull down assay; type: cell-based
[21] = target: Acyl-coenzyme A thioesterase 9, mitochondrial (Homo sapiens) (UniProt Q9Y305); assay: Binding affinity to ACOT9 in human NCI-H23 cells at 1 uM by mass spectrometry based pull down assay; type: cell-based; summary of the method: as §1
Acyl-coenzyme A thioesterase 9, mitochondrial (Homo sapiens), sequence (Q9Y305 whole entry): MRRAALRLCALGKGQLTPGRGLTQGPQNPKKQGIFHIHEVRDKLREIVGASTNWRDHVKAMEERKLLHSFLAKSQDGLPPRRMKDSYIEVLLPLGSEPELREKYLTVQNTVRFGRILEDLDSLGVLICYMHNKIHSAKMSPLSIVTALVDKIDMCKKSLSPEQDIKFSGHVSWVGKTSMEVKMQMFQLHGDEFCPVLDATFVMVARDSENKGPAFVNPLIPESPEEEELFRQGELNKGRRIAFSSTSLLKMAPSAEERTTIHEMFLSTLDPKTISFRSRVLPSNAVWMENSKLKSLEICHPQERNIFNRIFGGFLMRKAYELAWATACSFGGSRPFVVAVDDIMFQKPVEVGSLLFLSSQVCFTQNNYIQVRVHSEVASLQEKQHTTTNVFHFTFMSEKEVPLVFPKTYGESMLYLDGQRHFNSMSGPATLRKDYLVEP

[22] = target: Reticulon-4 (Homo sapiens) (UniProt Q9NQC3); assay: Binding affinity to RTN4 in human NCI-H358 cells at 1 uM by mass spectrometry based pull down assay; type: cell-based
[23] = target: Filamin-B (Homo sapiens) (UniProt O75369); assay: Binding affinity to FLNB in human NCI-H358 cells at 1 uM by mass spectrometry based pull down assay; type: cell-based

COc1cc(O)c2c(c1)/C=C/C[C@H](O)[C@H](O)C(=O)/C=C\C[C@H](C)OC2=O
Activity [1]: 0.05% | inhibition [2]: -10%

C=CC(=O)Nc1ccccc1Oc1nc(Nc2cnn(CCOC)c2)ncc1Cl
inhibition [3]: Active

C=CC(=O)Nc1ccccc1Nc1nc(Nc2ccc(N3CCN(CCOCCOCCOCCNC(=O)CCCC[C@@H]4SC[C@@H]5NC(=O)N[C@@H]54)CC3)cc2)ncc1Cl
Activity [4]: Active | Activity [5]: Active | Activity [6]: Active | Activity [7]: Active | Activity [8]: Active | Activity [9]: Active | Activity [10]: Active | Activity [11]: Active | Activity [12]: Active | Activity [13]: Active | Activity [14]: Active | Activity [15]: Active | Activity [16]: Active | Activity [17]: Active | Activity [18]: Active | Activity [19]: Active | Activity [20]: Active | Activity [21]: Active | Activity [22]: Active | Activity [23]: Active
